High-throughput results from PubChem BioAssay.
STEP block = STEP (human) phosphatase inhibition; P54829; recombinant STEP, OMFP fluorogenic substrate, fluorescence; inhibition, % at 20 µM; 360,000 compounds, 0.25% hits; AID 588621;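 active = inhibition at 20 µM, scaled per plate between control wells, above about 37%, limit read from the data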;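 note: 0% = DMSO with enzyme and substrate and 100% = substrate only without enzyme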
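material = STEP tyrosine phosphatase | reagent = fluorogenic phosphatase substrate OMFP at 25 µM final | doses = single compound dose of 20 µM, 1% DMSO final | schedule = 20 min reaction, room temperature, in the dark | measured by = fluorescence, 480/540 nm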
NadD block = blocks S. aureus nicotinate mononucleotide adenylyltransferase | 360,000 compounds, 0.78% hits | purified NadD enzyme, colorimetric absorbance read-out | AID 602399 | inhibition, % at 20 µM; in the data active = inhibition above about 26%
LMPTP block = blocks human LMPTP phosphatase. P24666. recombinant LMPTP-A, OMFP fluorogenic substrate, fluorescence intensity. AID 651560. inhibition, % at 20 µM. 360,000 compounds, 0.22% hits;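 active = compounds that cut the enzyme signal by at least half of the control window in the single-dose screen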;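 note: plate controls were DMSO wells with enzyme plus substrate for no effect and substrate without enzyme for full effect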
Target sequence (P24666 whole entry, looked up): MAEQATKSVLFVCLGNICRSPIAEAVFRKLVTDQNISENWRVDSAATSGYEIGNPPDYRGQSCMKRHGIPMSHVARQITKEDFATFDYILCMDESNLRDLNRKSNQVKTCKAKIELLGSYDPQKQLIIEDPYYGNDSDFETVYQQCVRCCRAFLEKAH
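Buffer or medium: Bis-Tris pH 6.0, DTT, detergent; Assay system: LMPTP-A enzyme; Quantity: 0.625 nM enzyme; Detection: endpoint fluorescence intensity; Times: 50 min dark incubation at room temperature; Controls: substrate-only low control, DMSO enzyme-plus-substrate high control; Doses: single 20 µM dose; Read-out: percent inhibition versus substrate-only and uninhibited controls; Reagent: 400 µM OMFP.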
Scp-1 inhibitor = blocks human Scp-1 phosphatase activity; 340,000 compounds, 0.88% hits; inhibition, % at 20 µM; Recombinant Scp1, phosphopeptide, malachite green phosphate absorbance; Q9GZU7;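 active = inhibition above about 50% at 20 µM, limit read from the data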;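 note: plate controls were DMSO wells with enzyme for no effect and wells lacking enzyme for full effect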
Target sequence (Q9GZU7 76-261 limits assumed): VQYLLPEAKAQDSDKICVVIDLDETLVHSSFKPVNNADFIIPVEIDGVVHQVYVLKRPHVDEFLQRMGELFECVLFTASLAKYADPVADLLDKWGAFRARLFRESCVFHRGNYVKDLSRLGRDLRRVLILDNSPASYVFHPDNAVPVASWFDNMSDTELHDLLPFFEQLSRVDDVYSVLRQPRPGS
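System: SCP-1 catalytic domain; Reagent: Phospho 17-mer peptide substrate; Doses: one concentration, 20 µM, with 1.0% DMSO; Incubation: 45 min room-temperature reaction, 5 min colour, 30 min stabiliser; Signal: Phosphate-binding colour reagent, absorbance read at 630 nm.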
rCAG RNA binder = binds r(CAG) RNA repeats; r(CAG) RNA repeat, TO-PRO-1 dye displacement fluorescence; 370,000 compounds, 1.3% hits; inhibition, % at 3 µM;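 active = inhibition above the plate cutoff, the mean of all test compounds on that plate plus 3 SD, cut at about 35% in these data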;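 note: 0% = DMSO alone and 100% = 100 µM mitoxantrone as full dye displacement; higher means more dye released from RNA so lower well fluorescence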
rCAG bind conf = r(CAG) RNA repeat binding, confirmation. shares compounds with rCAG RNA binder. TO-PRO-1 dye displacement fluorescence. inhibition, % at 3 µM. 4,300 compounds, 70% hits. AID 652065;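 active = inhibition above a per-plate cutoff, the mean inhibition of sample wells plus 3 SD, cut at about 35% in these data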;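 note: loss of TO-PRO-1 fluorescence as compound displaces dye from 1x1 AA loop RNA; 0% = DMSO only wells and 100% = 100 µM mitoxantrone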
dCAG dye counter = counter-screen for rCAG RNA binders: DNA CAG dye complex inhibitors. shares compounds with rCAG RNA binder. d(CAG) DNA oligo TO-PRO-1 dye displacement, fluorescence. inhibition, % at 3 µM. 4,300 compounds, 94% hits. AID 652068;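 active = inhibition above its plate's cutoff, the mean test-well inhibition plus 3 SD, cut at about 4.8% in these data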;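 note: 0% = DNA dye mix with DMSO and 100% = 100 µM mitoxantrone; hits displace the dye from DNA and so lower well fluorescence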
Numbers without * were called inactive; nt = no result shown. Compounds with a hit are over-represented: about 2.6% of the library has one in this group of screens.

SMILES	STEP block	NadD block	LMPTP block	Scp-1 inhibitor	rCAG RNA binder	rCAG bind conf	dCAG dye counter
Cc1cc(Nc2cccc(Cl)c2)nc(-c2ccccc2O)n1	2	-2	4	-2	36*	24	10.0*
Clc1cccc(Cc2c(-c3ccccc3)nc3ccc(Cl)cn23)c1	0	2	0	nt	36*	19	5.5*
C#CCN(C1CC1)S(=O)(=O)c1ccccc1Br	nt	nt	nt	nt	-1	nt	nt
Cc1cccc(OCC(=O)N/N=C/c2sc(=O)n(Cc3cccc(C(=O)O)c3)c2Cl)c1	-1	3	0	11	35*	37*	10*
Cc1cc(C)cc(NC(=O)OC2CCC23CCCCC3)c1 (centres undefined)	nt	nt	nt	nt	-1	nt	nt
Cc1ccc(Cc2c(-c3ccco3)nc3c(C)cc(Br)cn23)cc1	2	15	2	nt	30	nt	nt
CCOc1ccc(C(=O)Nc2nnc(S(=O)(=O)N(C)Cc3ccco3)s2)cc1	0	18	-1	0	36*	37*	11*
CCC(=O)Nc1nnc(S(=O)(=O)N(C)Cc2ccco2)s1	0	-4	-1	-6	1	nt	nt
Cc1cc(Br)cn2c(Cc3cccc(Cl)c3)c(C3CCCCC3)nc12	nt	nt	nt	nt	9	nt	nt
Fc1ccccc1Cn1ccc2ccc(-c3ccc4ccn(Cc5ccccc5)c4c3)cc21	nt	nt	nt	nt	8	nt	nt
O=C(CSc1nnc(-c2ccccn2)n1-c1ccccc1)Nc1ccccc1-c1ccccc1	nt	nt	nt	nt	6	nt	nt
Fc1c(F)c(F)c(N/N=C/c2c[nH]c3ccccc23)c(F)c1F	1	1	4	-3	34	nt	nt
COc1ccc(NS(=O)(=O)c2ccc3nc(COc4ccc5ccccc5c4)[nH]c3c2)cc1	-2	30	4	5	51*	19	14*
Clc1cccc(Cc2c(-c3cccc(Br)c3)nc3ccc(Cl)cn23)c1	1	15	4	nt	45*	26	9.9*
COC(=O)[C@]12C[C@H](CC(=O)NCc3ccc(OC)c(OC)c3)C(=O)N(Cc3ccccc3)C1=C[C@H](C1CCCC1)O[C@@H]2C	nt	nt	nt	nt	3	nt	nt
COc1ccc(-c2noc(C3CCCN(C(=O)Nc4ccc5c(c4)OCO5)C3)n2)cc1 (centres undefined)	nt	nt	nt	nt	5	nt	nt
COc1ccc(OCc2nc3ccc(S(=O)(=O)Nc4ccccc4Cl)cc3[nH]2)cc1	0	0	0	6	14	nt	nt
CN(Cc1ccco1)S(=O)(=O)c1nnc(NC(=O)c2ccc(F)cc2)s1	1	10	2	5	37*	25	7.4*
CC(C)CNS(=O)(=O)/C=C/c1ccccc1CNC(=O)OC(C)(C)C	nt	nt	nt	nt	0	nt	nt
Cc1cc(Br)cn2c(Cc3cccc(Cl)c3)c(-c3ccco3)nc12	nt	27	2	nt	42*	18	5.2*
Cc1[nH]nc2c1C(c1ccc(Br)cc1)N(c1ccccc1)C2=O (centres undefined)	nt	nt	nt	nt	3	nt	nt
Clc1cccc(Cc2c(C3CCCCC3)nc3ccc(Br)cn23)c1	0	0	1	nt	36*	23	3
C(=NN=C1c2ccccc2-c2ccccc21)c1c[nH]c2ccccc12	7	10	5	2	35*	39*	20*
O=C(COc1ccccc1)N/N=C/c1sc(=O)n(Cc2cccc(C(=O)O)c2)c1Cl	3	7	2	14	34	nt	nt
O=[N+]([O-])c1cccc(/C=N\N=C2c3ccccc3-c3ccccc32)c1O	-1	19	1	-8	2	nt	nt
Oc1ccc(C=NN=C2c3ccccc3-c3ccccc32)c(O)c1	-3	1	4	-5	49*	49*	32*
Clc1ccc(-c2nc3ccc(Cl)cn3c2Cc2cccc(Cl)c2)cc1	1	20	3	nt	28	nt	nt
CC(=O)Oc1ccc(/C=C(\NC(=O)c2cccc(Br)c2)C(=O)Nc2ccc(C(=O)O)cc2)cc1	2	1	-1	-19	50*	27	6.4*
COc1cc2c(cc1NC(=O)c1ccccc1-c1ccccc1C(=O)O)-c1ccccc1C2	2	4	0	nt	66*	60*	20*
COC(=O)C1CN(Cc2cn(Cc3ccc(Cl)cc3)nn2)CCS(=O)(=O)N1Cc1ccc(F)cc1 (centres undefined)	nt	nt	nt	nt	1	nt	nt
